# Results: ChEMBL document CHEMBL2163294, “2-(N-Benzyl-N-phenylsulfonamido)alkyl amide derivatives as γ-secretase inhibitors” (Bioorg Med Chem Lett, 2012)
# Experiments:
# [1] = Inhibition of gamma-secretase-mediated amyloid beta42 production by GS H4-8 SW1-42 assay
# [2] = Inhibition of gamma-secretase
# [3] = tested on: Liver microsomes; assay: Metabolic stability in human liver microsomes; type: ADME, Microsome
# [4] = Drug uptake in Tg2576 mouse brain at 200 umol/kg, po measured at 180 mins; type: ADME, organism-based; details: read-out: Drug uptake
# Method in brief: (§1)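 Transgenic mice received a single 200 µmol/kg dose. […] Test-compound concentrations in brain and plasma (nM) were measured at the same time point.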
# [5] = Plasma concentration in Tg2576 mouse at 200 umol/kg, po measured at 180 mins; type: ADME, organism-based; method in brief: as §1
# [6] = tested on: Mus musculus; assay: Antialzheimer activity in Tg2576 mouse assessed as reduction in brain amyloid-beta40 level at 200 umol/kg, po measured at 180 mins; type: functional; details: 3 h; method in brief: as §1
# [7] = tested on: Mus musculus; assay: Antialzheimer activity in Tg2576 mouse assessed as reduction in plasma amyloid-beta40 level at 200 umol/kg, po measured at 180 mins; type: functional; details: 3 h; method in brief: as §1
# [8] = tested on: Liver; assay: Metabolic stability in mouse liver microsomes; type: ADME, Microsome
# [9] = target: Gamma-secretase; assay: Inhibition of human gamma-secretase expressed in IMR32 cell membranes using MBPC-125 Swedish as substrate assessed as inhibition of amyloid beta40 production after 2 hrs by ELISA; details: imr-32
IC50 ([1]; read-out: IC50) [nM],Compound,further results
380,CNC(=O)[C@@H](CC(C)C)N(Cc1ccc(OC)cc1)S(=O)(=O)c1ccc(Cl)cc1,
0.39,CC(C)C[C@H](C(N)=O)N(Cc1ccc(C(C)(C)C)cc1)S(=O)(=O)c1ccc(Cl)cc1,
54,CC(C)(C)C(=O)C[C@H](C(N)=O)N(Cc1ccc(C#N)cc1)S(=O)(=O)c1ccc(Cl)cc1,
19,COc1ccc(CN([C@H](CC(C)C)C(=O)NO)S(=O)(=O)c2ccc(Cl)cc2)cc1F,
0.67,CC(C)C[C@H](C(N)=O)N(Cc1ccc(C#N)cc1)S(=O)(=O)c1ccc(Cl)cc1,
2.6,CCC[C@H](C(N)=O)N(Cc1ccc(C#N)cc1)S(=O)(=O)c1ccc(Cl)cc1,
4.2,CC(C)C[C@H](C(N)=O)N(CCSC(C)(C)C)S(=O)(=O)c1ccc(Cl)cc1,
390,COc1ccc(CN([C@H](Cc2ccccc2)C(N)=O)S(=O)(=O)c2ccc(Cl)cc2)cc1,
2.3,CCN([C@H](CC(C)C)C(N)=O)S(=O)(=O)c1ccc(Cl)cc1,
0.39,CC(C)C[C@H](C(N)=O)N(Cc1ccc(C(F)(F)F)cc1)S(=O)(=O)c1ccc(Cl)cc1,
0.69,CC(C)C[C@H](C(N)=O)N(Cc1ccc(OC(F)(F)F)cc1)S(=O)(=O)c1ccc(Cl)cc1,
0.58,CC(C)C[C@H](C(N)=O)N(Cc1ccc(C(C)C)cc1)S(=O)(=O)c1ccc(Cl)cc1,
2200,COc1ccc(CN([C@H](CC(C)C)c2nc(C)no2)S(=O)(=O)c2ccc(Cl)cc2)cc1,
0.27,CC(C)C[C@H](C(N)=O)N(Cc1ccc(N(C)C)cc1)S(=O)(=O)c1ccc(Cl)cc1,
1800,C[S+]([O-])CC[C@H](C(N)=O)N(Cc1ccc(C#N)cc1)S(=O)(=O)c1ccc(Cl)cc1 (stereo not given in full),
0.44,CC(C)C[C@H](C(N)=O)N(Cc1ccc(F)c(F)c1)S(=O)(=O)c1ccc(Cl)cc1,
,NC(=O)[C@@H](CCC(F)(F)F)N(Cc1ccc(-c2ncon2)cc1F)S(=O)(=O)c1ccc(Cl)cc1,IC50 [2]: 0.3 nM
0.41,CC(C)C[C@H](C(N)=O)N(CCCc1ccccc1)S(=O)(=O)c1ccc(Cl)cc1,
7,COc1ccc(CN([C@H](CC(C)C)C(N)=O)S(=O)(=O)c2cccc(Cl)c2)cc1F,
23,COc1ccccc1CN([C@H](CC(C)C)C(N)=O)S(=O)(=O)c1ccc(Cl)cc1,
0.43,CC(C)C[C@H](C(N)=O)N(Cc1ccc(F)cc1)S(=O)(=O)c1ccc(Cl)cc1,

IC50 ([1]; read-out: IC50) [nM],Compound,further results
4.4,CC[C@H](C(N)=O)N(Cc1ccc(C#N)cc1)S(=O)(=O)c1ccc(Cl)cc1,
0.35,CC(C)C[C@H](C(N)=O)N(Cc1ccccc1)S(=O)(=O)c1ccc(Cl)cc1,
1100,COc1ccc(CN([C@H](CC(C)C)C(=O)N(C)C)S(=O)(=O)c2ccc(Cl)cc2)cc1,
1,CCCC[C@H](C(N)=O)N(Cc1ccc(C#N)cc1)S(=O)(=O)c1ccc(Cl)cc1,
0.35,C=CC[C@H](C(N)=O)N(Cc1ccc(OC)c(F)c1)S(=O)(=O)c1ccc(Cl)cc1,
0.94,N#Cc1ccc(CN([C@H](CC2CC2)C(N)=O)S(=O)(=O)c2ccc(Cl)cc2)cc1,Stability [3]: 0.16 nmol/min/mg; concentration at 3 h [4]: 2800 nM; concentration at 3 h [5]: 8600 nM; inhibition in vivo at 200 µmol/kg [6]: 75%; inhibition in vivo at 200 µmol/kg [7]: 81%; Stability [8]: 0.17 nmol/min/mg
,COc1ccc(CN([C@H](CC(C)C)C(N)=O)S(=O)(=O)c2ccc(Cl)cc2)cc1,IC50 [9]: 0.19 nM
0.27,COc1ccc(CN([C@H](CC(C)C)C(N)=O)S(=O)(=O)c2ccc(C(F)(F)F)cc2)cc1F,
0.52,CCC[C@H](C(N)=O)N(Cc1ccc(OC)c(F)c1)S(=O)(=O)c1ccc(Cl)cc1,Stability [3]: 0.3 nmol/min/mg; concentration at 3 h [4]: 380 nM; concentration at 3 h [5]: 840 nM; inhibition in vivo at 200 µmol/kg [6]: 72%; inhibition in vivo at 200 µmol/kg [7]: 41%; Stability [8]: 0.3 nmol/min/mg
17,CC(C)C[C@H](C(N)=O)N(CC1CCN(Cc2ccccc2)CC1)S(=O)(=O)c1ccc(Cl)cc1,
0.79,CC(C)C[C@H](C(N)=O)N(CC1CCCCC1)S(=O)(=O)c1ccc(Cl)cc1,
0.59,COc1cccc(CN([C@H](CC(C)C)C(N)=O)S(=O)(=O)c2ccc(Cl)cc2)c1,
2000,COc1ccc(CN(CC(N)=O)S(=O)(=O)c2ccc(Cl)cc2)cc1F,
,COc1ccc(CN([C@@H]2CCCCNC2=O)S(=O)(=O)c2ccc(Cl)cc2)cc1,Stability [3]: 0.23 nmol/min/mg; concentration at 3 h [4]: 2200 nM; concentration at 3 h [5]: 280 nM; inhibition in vivo at 200 µmol/kg [6]: 49%; inhibition in vivo at 200 µmol/kg [7]: 47%; Stability [8]: 0.22 nmol/min/mg
9.9,CC(C)C[C@H](C(N)=O)N(CCCCN1CCOCC1)S(=O)(=O)c1ccc(Cl)cc1,
0.26,COc1ccc(CN([C@H](CC(C)C)C(N)=O)S(=O)(=O)c2ccc(F)cc2)cc1F,
2.8,Cc1ccc(S(=O)(=O)N(Cc2ccc(C#N)cc2)[C@H](CC(C)C)C(N)=O)cc1,
110,CC(C)C[C@H](C(=O)NN)N(Cc1ccc(C(F)(F)F)cc1)S(=O)(=O)c1ccc(Cl)cc1,
0.45,COc1ccc(CN([C@H](CC(C)C)C(N)=O)S(=O)(=O)c2ccc(C)cc2)cc1F,
9.2,COc1ccc(CN([C@H](CC(C)C)C(N)=O)S(=O)(=O)c2cccc(C)c2)cc1F,
5.3,COc1ccc(CN([C@H](C)C(N)=O)S(=O)(=O)c2ccc(Cl)cc2)cc1F,

IC50 ([1]; read-out: IC50) [nM],Compound,further results
1.7,COc1ccc(CN([C@H](CC(C)C)C(N)=O)S(=O)(=O)c2ccccc2)cc1F,
0.35,CC(C)C[C@H](C(N)=O)N(Cc1ccc(CCl)cc1)S(=O)(=O)c1ccc(Cl)cc1,
48,COC[C@H](C(N)=O)N(Cc1ccc(C#N)cc1)S(=O)(=O)c1ccc(Cl)cc1,
0.15,COc1ccc(CN([C@H](CC(C)C)C(N)=O)S(=O)(=O)c2ccc(Cl)cc2)cc1F,
1100,COc1ccc(CN(C(=O)Nc2ccccc2)[C@H](CC(C)C)C(N)=O)cc1F,
2.7,CC(C)C[C@H](C(N)=O)N(Cc1ccc(C#N)cc1)S(=O)(=O)c1ccc(F)cc1,
19,CSCC[C@H](C(N)=O)N(Cc1ccc(C#N)cc1)S(=O)(=O)c1ccc(Cl)cc1,
4300,CS(=O)(=O)CC[C@H](C(N)=O)N(Cc1ccc(C#N)cc1)S(=O)(=O)c1ccc(Cl)cc1,
4.9,CC(C)C[C@H](C(N)=O)N(CCCCCCn1ccnc1)S(=O)(=O)c1ccc(Cl)cc1,
1200,COc1ccc(CN([C@H](CC(C)C)c2nc(C)ns2)S(=O)(=O)c2ccc(Cl)cc2)cc1,
3.5,CC(C)C[C@H](C(N)=O)N(CCCCCCN1CCOCC1)S(=O)(=O)c1ccc(Cl)cc1,
,COc1ccc(CN(C(=O)c2ccc(Cl)cc2)[C@H](CC(C)C)C(N)=O)cc1F,IC50 [1]: Not Active
1.4,COc1ccc(CN([C@@H](C(N)=O)C(C)C)S(=O)(=O)c2ccc(Cl)cc2)cc1F,
220,COc1ccc(CN([C@H](CC(C)C)C(=O)O)S(=O)(=O)c2ccc(Cl)cc2)cc1F,
7.7,CC(C)C[C@H](C(N)=O)N(Cc1ccc(CN(C)C)cc1)S(=O)(=O)c1ccc(Cl)cc1,
0.62,CC(C)C[C@H](C(N)=O)N(Cc1cc(F)cc(F)c1)S(=O)(=O)c1ccc(Cl)cc1,
0.68,NC(=O)[C@@H](CC1CC1)N(Cc1ccc(C(F)(F)F)cc1)S(=O)(=O)c1ccc(Cl)cc1,Stability [3]: 0.23 nmol/min/mg; concentration at 3 h [4]: 6300 nM; concentration at 3 h [5]: 3600 nM; inhibition in vivo at 200 µmol/kg [6]: 78%; inhibition in vivo at 200 µmol/kg [7]: 65%; Stability [8]: 0.27 nmol/min/mg
315,COc1ccc(CN([C@@H](CC(C)C)C(N)=O)S(=O)(=O)c2ccc(Cl)cc2)cc1,
160,COc1ccc(CN([C@H](CC(C)C)C(=O)N(C)OC)S(=O)(=O)c2ccc(Cl)cc2)cc1,
53,COc1ccc(CN([C@H](CC(C)C)C(=O)NN)S(=O)(=O)c2ccc(Cl)cc2)cc1,
